Experimental data from ChEMBL document CHEMBL4354791, “Different solid forms for optimizing route of administration of the herpes drug Pritelivir” (Medchemcomm, 2019).
In brackets after ≈: the same amount, converted by molar mass.

How the values were obtained:
Format in all cases: physicochemical
[1] = Solubility of compound at pH 7.4; conditions: buffer
[2] = Saturated solubility of compound in ethanol
[3] = Saturated solubility of compound in isopropanol
[4] = Saturated solubility of compound in benzyl alcohol
[5] = Saturated solubility of compound in phenoxy ethanol
[6] = Saturated solubility of compound in dimethyl isosorbide
[7] = Saturated solubility of compound in propylene glycol
[8] = Saturated solubility of compound in transcutol p
[9] = Saturated solubility of compound in oleyl-alcohol
[10] = Saturated solubility of compound in glycerin
[11] = Saturated solubility of compound in isopropyl myristate
[12] = Saturated solubility of compound in crodamol-GTC
[13] = Saturated solubility of compound in water
Outline: (§1)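 Saturated solubility in the named medium (water or buffer at the stated pH), reported in mg ml−1. Levels below the detection limit are reported as BLOQ.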

[14] = Saturated solubility of compound in buffer at pH 3.5; outline: as §1
[15] = Saturated solubility of compound in buffer at pH 4.5; outline: as §1
[16] = Saturated solubility of compound in buffer at pH 5.5; outline: as §1
[17] = Saturated solubility of compound in buffer at pH 7; outline: as §1

Structure (SMILES) | solubility [1] | solubility thermodynamic [2] | solubility thermodynamic [3] | solubility [4] | solubility thermodynamic [5] | solubility [6] | solubility thermodynamic [7] | solubility thermodynamic [8] | solubility thermodynamic [9] | solubility thermodynamic [10] | solubility thermodynamic [11] | solubility thermodynamic [12] | solubility ([13]; buffer, BLD = below limit of detection) | solubility [14] | solubility [15] | solubility thermodynamic [16] | solubility thermodynamic [17] | solubility ([6]; BLD = below limit of detection) | solubility ([13]; water, read-out: solubility)
Cc1nc(N(C)C(=O)Cc2ccc(-c3ccccn3)cc2)sc1S(N)(=O)=O [PRITELIVIR] | 11.5 µg/mL (≈ 28.6 µM) | 300 µg/mL (≈ 745 µM) | 400 µg/mL (≈ 994 µM) | 2200 µg/mL (≈ 5470 µM) | 2200 µg/mL (≈ 5470 µM) | 82300 µg/mL (≈ 204000 µM) | 28400 µg/mL (≈ 70600 µM) | 44800 µg/mL (≈ 111000 µM) | 100 µg/mL (≈ 248 µM) | 500 µg/mL (≈ 1240 µM) | 100 µg/mL (≈ 248 µM) | 200 µg/mL (≈ 497 µM) | Bld | 100 µg/mL (≈ 248 µM) | 100 µg/mL (≈ 248 µM) | 100 µg/mL (≈ 248 µM) | 100 µg/mL (≈ 248 µM) | – | –
CS(=O)(=O)O.Cc1nc(N(C)C(=O)Cc2ccc(-c3ccccn3)cc2)sc1S(N)(=O)=O [PRITELIVIR MESYLATE] | – | 700 µg/mL | – | 2000 µg/mL | 10700 µg/mL | – | 4700 µg/mL | 1300 µg/mL | – | 13100 µg/mL | – | – | – | 1300 µg/mL | 400 µg/mL | 200 µg/mL | – | Bld | 1200 µg/mL
